# Screening data as filed in PubChem.
# MPTP block – blocks calcium-induced mitochondrial swelling; isolated mouse mitochondria, Ca2+ swelling absorbance, 30 min; inhibition, % at 10 µM; 360,000 tested, 1.4% active;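 active = inhibition of 50% or more, scaled per plate between neutral and stimulator controls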;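 note: 0% = DMSO wells given calcium and 100% = 1 mM EGTA wells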
# GRIN3A LBD mod – modulators (binders) of human NR3A ligand-binding domain; Tm shift relative to glycine control, % at 25 µM; 340,000 tested, 2.5% active; AID 1259313; NR3A LBD differential scanning fluorimetry, Tm shift; 0% = protein alone, 100% = glycine-bound protein;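 active = melting temperature shift of at least 10% of the positive control shift, at one fixed dose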
# aDG glyco up – alpha-DG glycosylation activation; AID 624168; activation, % at 10 µM; Pro5-aDG cells, alpha-DG glycosylation AlphaScreen (IIH6); 0% Pro5, 100% B10-LARGE cell signal; 360,000 tested, 0.22% active;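 active = activation of at least 8% versus controls, or a plate z-score of at least 8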;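 note: Pro5 are CHO cells carrying HIG-tagged alpha-DG that lacks glycosylation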
# procasp7 counter – activates human procaspase-7, counter-screen for procaspase-3 activators; recombinant procaspase-7, Ac-DEVD-pNA absorbance 405 nm; D23A/D198A/D206A triple mutant, cannot self-cleave; scale: DMSO 0, 5 µM enzyme 100; activation, % at 8.5 µM; 330,000 tested, 0.093% active;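 active = percent activation above the screen-wide mean plus 3 SD, cut at about 25% in these data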
#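 System: Procaspase-7 triple mutant (PC-7 D3A); measure: % activation from two-timepoint absorbance difference, scaled to controls; times: 1 h compound preincubation, 2 h substrate cleavage, 25 °C; also added: Ac-DEVD-pNA substrate, 400 µM as added; measured by: Epi-absorbance of released pNA at 405 nm, two timepoints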
# proCasp3 act – activates human procaspase-3. activation, % at 8.5 µM. 330,000 tested, 0.11% active. recombinant procaspase-3 D3A, Ac-DEVD-pNA absorbance 405 nm. AID 463141;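 active = activation above the mean of all tested compounds plus 3 SD, cut at about 21% in these data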;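 note: 0% = DMSO alone and 100% = DMSO wells spiked with extra 5 µM PC-3 D3A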
# Target sequence (P42574 whole entry D9A/D28A/D175A): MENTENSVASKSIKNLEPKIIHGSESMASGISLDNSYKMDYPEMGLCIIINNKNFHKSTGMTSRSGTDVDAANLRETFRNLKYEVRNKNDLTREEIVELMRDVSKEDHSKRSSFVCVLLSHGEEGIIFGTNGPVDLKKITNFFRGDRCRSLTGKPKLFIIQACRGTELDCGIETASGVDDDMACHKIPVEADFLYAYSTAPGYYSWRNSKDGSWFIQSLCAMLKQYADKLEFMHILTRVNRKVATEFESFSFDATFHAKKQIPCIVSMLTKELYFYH
#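 Assay system: Autoprocessing-dead procaspase-3 D3A mutant enzyme; also added: Ac-DEVD-pNA; doses: one concentration, 8.5 µM nominal, 0.8% DMSO; times: 1 h compound preincubation, 2 h substrate hydrolysis at 25 °C; technique: 405 nm absorbance of p-nitroaniline, reads at 0 and 120 min; measure: % activation between DMSO and enzyme-spiked controls; repeats: single replicate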
# Active calls of the source: *; . = not tested or not shown. Compounds with a hit are over-represented: about 3.7% of the library has one in this group of screens.
SMILES,MPTP block,GRIN3A LBD mod,aDG glyco up,procasp7 counter,proCasp3 act
CCN1C(=O)C(CC(=O)Nc2ccc(Br)cc2)N(CCCc2ccccc2)C1=S (stereo unspecified),14,16*,1,8,0
C/C(=N\Nc1nncc2ccccc12)c1ccc(O)cc1,-1,8,0,-4,0
Cc1ccccc1-c1nnc(SCc2ccccc2F)o1,2,10*,0,0,2
Cc1ccc(S(=O)(=O)/N=C2/NC(=O)/C(=C/c3cc([N+](=O)[O-])ccc3O)S2)cc1,-1,28*,0,-6,0
CN(CCOc1ccccc1)C(=O)c1cc(S(=O)(=O)N2CCOCC2)c(Cl)cc1Cl,0,.,0,.,.
O=C(Nc1nc(-c2ccccc2Cl)cs1)c1cccnc1,2,10*,0,-2,2
CCOC1CCCc2oc(-c3ccsc3)c(-c3cnc(OC)nc3)c21 (stereo unspecified),0,.,1,.,.
CC(C(=O)Nc1ccc(C#N)cc1)N1CCN(C(=O)C2CC2)CC1 (stereo unspecified),0,0,0,6,9
C[C@]12CC(O)C3C(CCC4=CC(=O)CC[C@@]43C)C1CCC2c1csc(-c2ccccc2)n1 (stereo partly specified),1,13*,1,4,2
CN(C)S(=O)(=O)c1ccc(NC(=O)c2ccc3ncsc3c2)cc1,.,17*,.,8,4
Cc1ccc(C)c(NC(=O)CSc2n[nH]c(-c3ccccn3)n2)c1,0,2,0,2,-7
CCOc1ccc(Br)cc1C(=O)N/N=C/c1c[nH]c2ccccc12,0,10*,0,4,-2
C[C@H](CO)N1C[C@H](C)[C@@H](CN(C)C(=O)Nc2ccccc2)Oc2ccc(NC(=O)Nc3ccc(C(F)(F)F)cc3)cc2C1=O,0,11*,0,-2,8
CCOC(=O)[C@]12CCCC=C1N(Cc1ccco1)C(=O)[C@H](CC(=O)N1CCSCC1)C2,-2,.,0,.,.
CCOc1cccc2sc(Nc3nc4ccc(NC(C)=O)cc4s3)nc12,1,26*,0,-7,-23
CN(C)CCNC(=O)C(=O)c1c(-c2ccccc2)cc2ccccn12,0,242*,0,-2,0
O=C1c2ccccc2CCC12N=NCC2c1ccc(Cl)cc1 (stereo unspecified),1,1,0,2,0
CCc1ccc(NC(=O)c2ccc3nc(N)sc3c2)cc1,3,16*,1,6,10
CCOc1ccc(S(=O)(=O)N2CCC(C(=O)N3CCc4ccccc4C3)CC2)cc1,-2,20*,0,1,5
COC(=O)CCCn1cc(CN2CC(N3CCN(Cc4cccc(C)c4)CC3)CS2(=O)=O)nn1 (stereo unspecified),0,.,0,.,.
CC(C)c1cc(Cn2c3ccccc3c(=O)n2C(C)Cn2cc(COc3ccccc3)nn2)on1 (stereo unspecified),-2,.,0,.,.
Cc1cc(C)cc(N2C(=O)CC(N3CCOCC3)C2=O)c1 (stereo unspecified),-1,11*,0,-6,-7
O=C(CN1C(=O)CCS(=O)(=O)c2ccccc21)Nc1ccc(F)cc1,-2,7,0,-7,6
CC(C)(C)NC(=O)C(c1ccc(-c2ccccc2)cc1)N(C[C@H]1CC[C@@H]([C@@H]2CC[C@H](CO)O2)O1)C(=O)c1ccc2ccccc2c1 (stereo partly specified),-2,2,0,0,5
Cc1c(Cc2ccccc2)c(=O)oc2cc(OCC(=O)c3ccccc3)ccc12,4,-9,1,4,-1
CSc1ccccc1NC(=O)Cc1ccccc1,-3,0,2,-1,3
COc1ccc(C(=O)N/N=C/c2ccc(OC)c(COc3ccc(F)cc3)c2)cc1,-1,6,0,8,-5
COc1ccc(-c2nc3ccccc3c(=O)n2O)cc1,-1,32*,0,11,1
CC(NS(=O)(=O)c1ccc2[nH]c(=O)[nH]c2c1)c1ccc(F)cc1 (stereo unspecified),-2,.,0,.,.
